From ChEMBL document CHEMBL4376814, “Novel cyclin-dependent kinase 9 (CDK9) inhibitor with suppression of cancer stemness activity against non-small-cell lung cancer” (Eur J Med Chem, 2019)
pIC50: −log10 of the molar value. Activity calls are given as the source filed them. The rule behind the calls is not given here.

Key:
[1] = biological target: Ephrin type-B receptor 1 (Homo sapiens) (UniProt P54762); assay: Inhibition of recombinant human EphB1 (564 to end residues) at 1 uM using KVEKIGEGTYGVVYK as substrate measured after 40 mins in presence of [gamma33P]ATP by scintillation counting method relative to control
[2] = biological target: Testis-specific serine/threonine-protein kinase 4 (Homo sapiens) (UniProt Q6SA08); assay: Inhibition of recombinant full-length human TSSK4 at 1 uM using KKLNRTLSFAEPG as substrate measured after 40 mins in presence of [gamma33P]ATP by scintillation counting method relative to control
[3] = Toxicity in Balb/c mouse xenografted with human H1299 cells assessed as effect on body weight at 20 to 80 mg/kg, po administered for 21 days and measured daily […]; format: organism-based; conditions: in vivo, 504 h
[4] = biological target: BDNF/NT-3 growth factors receptor (Homo sapiens) (UniProt Q16620); assay: Inhibition of recombinant human TRKB (455 to end residues) at 1 uM using poly(Glu, Tyr) 4:1 as substrate measured after 40 mins in presence of [gamma33P]ATP by scintillation counting method relative to control
SiHa = assay: Antiproliferative activity against human SiHa cells assessed as inhibition of cell viability at 10 uM after 72 hrs by CCK-8 assay relative to control; format: functional
Method in brief: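 Single-concentration viability screen using CCK-8. Cells were seeded at 3000/well and treated for 72 h. A450 read after 1-4 h with reagent. Percent inhibition calculated against untreated control and blank wells as (Ac−As)/(Ac−Ab)×100%.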

[5] = biological target: Bone morphogenetic protein receptor type-1B (Homo sapiens) (UniProt O00238); assay: Inhibition of recombinant human ALK6 (148 to end residues) at 1 uM using casein as substrate measured after 40 mins in presence of [gamma33P]ATP by scintillation counting method relative to control
[6] = biological target: Cyclin-dependent kinase-like 3 (Homo sapiens) (UniProt Q8IVW4); assay: Inhibition of human full length recombinant human CDKL3 at 1 uM using RRRFRPASPLRGP as substrate measured after 120 mins in presence of [gamma33P]ATP by scintillation counting method relative to control
Cyclin-dependent kinase-like 3 (Homo sapiens), sequence (Q8IVW4 whole entry, looked up): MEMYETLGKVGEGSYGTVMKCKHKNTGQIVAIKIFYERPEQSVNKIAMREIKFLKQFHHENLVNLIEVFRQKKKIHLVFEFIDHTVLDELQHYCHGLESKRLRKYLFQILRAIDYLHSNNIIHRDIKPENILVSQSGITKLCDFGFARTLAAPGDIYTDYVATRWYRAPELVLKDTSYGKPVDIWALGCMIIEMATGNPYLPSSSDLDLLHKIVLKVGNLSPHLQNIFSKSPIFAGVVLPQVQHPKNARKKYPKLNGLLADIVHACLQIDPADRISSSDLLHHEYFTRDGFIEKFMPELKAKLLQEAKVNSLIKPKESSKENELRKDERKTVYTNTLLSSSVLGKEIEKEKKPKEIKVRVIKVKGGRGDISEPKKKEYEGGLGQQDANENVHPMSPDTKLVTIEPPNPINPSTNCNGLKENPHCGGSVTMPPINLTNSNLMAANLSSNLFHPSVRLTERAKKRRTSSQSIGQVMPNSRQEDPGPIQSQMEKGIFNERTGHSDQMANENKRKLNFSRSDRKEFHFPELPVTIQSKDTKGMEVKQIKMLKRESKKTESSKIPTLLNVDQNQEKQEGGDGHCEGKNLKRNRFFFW

[7] = Half life in CD-1 mouse liver microsomes at 2 uM in presence of NADPH measured up to 1 hr by HPLC analysis; format: ADME, Microsome
Method in brief: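 Drug at 2 µM incubated at 37 °C with male liver microsomes at 1 mg/mL, in 0.1 M phosphate buffer pH 7.4 with MgCl2. After 5 min preincubation, reaction started with NADPH. Samples (n=3) taken at 0, 10, 20, 30, 45 and 60 min, quenched with ice-cold acetonitrile, spun, and analysed by HPLC. t1/2 derived from the fitted rate constant k.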

[8] = system: Protein kinase C eta type (Homo sapiens), P24723 [UNDEFINED MUTATION]; assay: Inhibition of recombinant human PKCeta V108L/G109R/L392Q mutant (2 to end residues) at 1 uM using ERMRPRKRQGSVRRRV as substrate measured after 40 mins in presence of [gamma33P]ATP by scintillation counting method relative to control
Protein kinase C eta type (Homo sapiens), P24723 [UNDEFINED MUTATION], sequence (P24723 whole entry, looked up, stated change not applied): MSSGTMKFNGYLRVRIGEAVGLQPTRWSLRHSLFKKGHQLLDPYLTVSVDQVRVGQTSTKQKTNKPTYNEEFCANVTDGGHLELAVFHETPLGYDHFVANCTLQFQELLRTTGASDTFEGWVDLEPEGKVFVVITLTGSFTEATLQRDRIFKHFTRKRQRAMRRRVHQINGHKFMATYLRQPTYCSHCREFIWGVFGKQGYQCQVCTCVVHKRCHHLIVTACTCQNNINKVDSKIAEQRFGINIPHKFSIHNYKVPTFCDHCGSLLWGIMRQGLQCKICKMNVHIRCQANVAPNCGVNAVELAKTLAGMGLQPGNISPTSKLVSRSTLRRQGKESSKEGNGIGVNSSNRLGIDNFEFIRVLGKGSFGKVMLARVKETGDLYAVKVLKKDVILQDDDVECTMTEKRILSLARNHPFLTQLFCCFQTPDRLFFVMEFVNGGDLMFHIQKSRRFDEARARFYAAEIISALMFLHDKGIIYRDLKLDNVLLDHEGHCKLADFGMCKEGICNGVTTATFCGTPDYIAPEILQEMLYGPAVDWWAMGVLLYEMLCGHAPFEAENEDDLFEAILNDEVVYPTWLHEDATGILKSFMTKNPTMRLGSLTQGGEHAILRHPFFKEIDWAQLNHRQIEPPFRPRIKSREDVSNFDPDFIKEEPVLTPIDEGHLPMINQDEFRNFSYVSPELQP

NCI-H1299 [9] = assay: Induction of apoptosis in human H1299 cells assessed as increase in Bim level at 0.25 to 1 uM after 24 hrs by Western blot analysis; format: functional, cell-based
Method in brief: (§1)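 A549 or H1299 cells exposed to the indicated concentrations for 24 h. Protein extracts then immunoblotted for apoptosis-pathway proteins (Bcl2, Bim, cleaved caspase 3).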

[10] = biological target: CDK6/cyclin D3 (Homo sapiens) (UniProt P30281+Q00534); assay: Inhibition of recombinant full-length human CDK6/cyclinD3 at 500 nM using histone H1 as substrate measured after 40 mins in presence of [gamma33P]ATP by scintillation counting method relative to control; format: protein-complex assay
Method in brief: (§2)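 Percent inhibition of kinase activity at a single compound concentration, measured by the outsourced Eurofins KinaseProfiler panel. Values are the mean of two independent experiments.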

NCI-H1299 [11] = assay: Induction of apoptosis in human H1299 cells assessed as early apoptotic cells at 0.25 uM after 48 hrs by AnnexinV-FITC/PI staining-based flow cytometric analysis (reference value: 0.248%); format: functional
[12] = biological target: Proto-oncogene tyrosine-protein kinase Src (Homo sapiens) (UniProt P12931); assay: Inhibition of recombinant full-length human cSRC at 1 uM using KVEKIGEGTYGVVYK as substrate measured after 40 mins in presence of [gamma33P]ATP by scintillation counting method relative to control
Proto-oncogene tyrosine-protein kinase Src (Homo sapiens), sequence (P12931 2-536 limits assumed): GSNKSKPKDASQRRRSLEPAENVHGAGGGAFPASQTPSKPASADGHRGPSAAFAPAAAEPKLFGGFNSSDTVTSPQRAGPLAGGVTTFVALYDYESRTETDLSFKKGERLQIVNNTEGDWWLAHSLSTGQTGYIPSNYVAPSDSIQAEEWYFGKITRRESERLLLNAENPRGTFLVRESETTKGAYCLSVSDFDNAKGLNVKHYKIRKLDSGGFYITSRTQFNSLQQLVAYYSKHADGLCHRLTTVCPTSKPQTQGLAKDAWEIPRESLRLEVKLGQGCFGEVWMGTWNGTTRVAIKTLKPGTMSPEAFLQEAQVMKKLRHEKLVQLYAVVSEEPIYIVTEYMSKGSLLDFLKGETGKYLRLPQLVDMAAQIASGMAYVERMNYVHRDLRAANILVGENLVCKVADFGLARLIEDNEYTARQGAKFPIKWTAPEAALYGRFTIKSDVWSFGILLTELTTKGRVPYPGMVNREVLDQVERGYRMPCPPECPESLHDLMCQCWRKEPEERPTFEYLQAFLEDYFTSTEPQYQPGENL

[13] = biological target: Serine/threonine-protein kinase 38-like (Homo sapiens) (UniProt Q9Y2H1); assay: Inhibition of recombinant human NDR2 (83 to end residues) at 1 uM using RSRSRSRSRSRSRSR as substrate measured after 120 mins in presence of [gamma33P]ATP by scintillation counting method relative to control
Serine/threonine-protein kinase 38-like (Homo sapiens), sequence (Q9Y2H1 2-464 limits assumed): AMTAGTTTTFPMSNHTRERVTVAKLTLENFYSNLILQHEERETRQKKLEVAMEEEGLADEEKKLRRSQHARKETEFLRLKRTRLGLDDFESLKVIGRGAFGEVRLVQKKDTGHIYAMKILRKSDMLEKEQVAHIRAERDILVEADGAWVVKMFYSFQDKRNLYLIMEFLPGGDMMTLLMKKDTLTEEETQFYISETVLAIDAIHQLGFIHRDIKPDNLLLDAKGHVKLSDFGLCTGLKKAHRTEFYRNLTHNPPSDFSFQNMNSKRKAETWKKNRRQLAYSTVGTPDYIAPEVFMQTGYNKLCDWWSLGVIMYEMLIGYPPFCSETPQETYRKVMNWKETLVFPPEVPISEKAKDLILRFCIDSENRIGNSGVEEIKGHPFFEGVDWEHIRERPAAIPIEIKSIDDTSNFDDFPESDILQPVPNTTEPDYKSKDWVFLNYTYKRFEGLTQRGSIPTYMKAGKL

NCI-H1299 [14] = assay: Antiproliferative activity against human H1299 cells assessed as inhibition of cell viability after 72 hrs by CCK-8 assay; format: functional, cell-based; conditions: NCI-H1299, 72 h
Method in brief: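 Cells kept at 37 °C, 5% CO2 in DMEM or RPMI-1640 with 10% FBS and 1% penicillin/streptomycin, then seeded at 3000 cells/well (adherent) or 10,000 cells/well (suspension). Exposed to a range of concentrations for 72 h. CCK-8 added for 1-4 h before reading A450. […] Three independent experiments.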

[15] = biological target: Ribosomal protein S6 kinase alpha-3 (Homo sapiens) (UniProt P51812); assay: Inhibition of recombinant full-length human Rsk3 at 1 uM using KKKNRTLSVA as substrate measured after 40 mins in presence of [gamma33P]ATP by scintillation counting method relative to control
Ribosomal protein S6 kinase alpha-3 (Homo sapiens), sequence (P51812 whole entry): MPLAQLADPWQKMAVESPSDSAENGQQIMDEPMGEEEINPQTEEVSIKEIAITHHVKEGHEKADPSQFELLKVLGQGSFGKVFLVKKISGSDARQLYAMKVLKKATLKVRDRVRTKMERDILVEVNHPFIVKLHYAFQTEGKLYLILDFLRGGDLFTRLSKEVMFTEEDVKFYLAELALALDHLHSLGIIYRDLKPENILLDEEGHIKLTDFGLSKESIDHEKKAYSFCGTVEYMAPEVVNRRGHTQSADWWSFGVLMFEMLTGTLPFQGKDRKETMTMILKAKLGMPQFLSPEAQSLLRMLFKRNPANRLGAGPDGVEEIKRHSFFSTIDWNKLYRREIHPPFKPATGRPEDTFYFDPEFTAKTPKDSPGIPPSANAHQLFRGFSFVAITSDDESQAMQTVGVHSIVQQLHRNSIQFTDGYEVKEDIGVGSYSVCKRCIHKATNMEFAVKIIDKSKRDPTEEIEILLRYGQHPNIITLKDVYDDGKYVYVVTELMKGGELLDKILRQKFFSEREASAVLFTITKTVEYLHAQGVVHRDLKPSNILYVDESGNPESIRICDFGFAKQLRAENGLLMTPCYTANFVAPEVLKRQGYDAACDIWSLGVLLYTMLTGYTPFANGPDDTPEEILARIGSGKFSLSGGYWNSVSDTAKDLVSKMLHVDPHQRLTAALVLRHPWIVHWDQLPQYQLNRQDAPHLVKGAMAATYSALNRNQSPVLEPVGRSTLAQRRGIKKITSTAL
Method in brief: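 Single-point inhibition at 1 µM was measured in the Eurofins KinaseProfiler panel. Values are the mean of two independent experiments.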

[16] = system: Dual specificity protein kinase TTK (Homo sapiens), P33981 [S389A]; assay: Inhibition of recombinant full-length human TTK S389A mutant at 1 uM using MBP as substrate measured after 40 mins in presence of [gamma33P]ATP by scintillation counting method relative to control
[17] = biological target: Vascular endothelial growth factor receptor 1 (Homo sapiens) (UniProt P17948); assay: Inhibition of recombinant human Flt1 (783 to end residues) at 1 uM using KKKSPGEYVNIEFG as substrate measured after 40 mins in presence of [gamma33P]ATP by scintillation counting method relative to control
Vascular endothelial growth factor receptor 1 (Homo sapiens), sequence (P17948 whole entry): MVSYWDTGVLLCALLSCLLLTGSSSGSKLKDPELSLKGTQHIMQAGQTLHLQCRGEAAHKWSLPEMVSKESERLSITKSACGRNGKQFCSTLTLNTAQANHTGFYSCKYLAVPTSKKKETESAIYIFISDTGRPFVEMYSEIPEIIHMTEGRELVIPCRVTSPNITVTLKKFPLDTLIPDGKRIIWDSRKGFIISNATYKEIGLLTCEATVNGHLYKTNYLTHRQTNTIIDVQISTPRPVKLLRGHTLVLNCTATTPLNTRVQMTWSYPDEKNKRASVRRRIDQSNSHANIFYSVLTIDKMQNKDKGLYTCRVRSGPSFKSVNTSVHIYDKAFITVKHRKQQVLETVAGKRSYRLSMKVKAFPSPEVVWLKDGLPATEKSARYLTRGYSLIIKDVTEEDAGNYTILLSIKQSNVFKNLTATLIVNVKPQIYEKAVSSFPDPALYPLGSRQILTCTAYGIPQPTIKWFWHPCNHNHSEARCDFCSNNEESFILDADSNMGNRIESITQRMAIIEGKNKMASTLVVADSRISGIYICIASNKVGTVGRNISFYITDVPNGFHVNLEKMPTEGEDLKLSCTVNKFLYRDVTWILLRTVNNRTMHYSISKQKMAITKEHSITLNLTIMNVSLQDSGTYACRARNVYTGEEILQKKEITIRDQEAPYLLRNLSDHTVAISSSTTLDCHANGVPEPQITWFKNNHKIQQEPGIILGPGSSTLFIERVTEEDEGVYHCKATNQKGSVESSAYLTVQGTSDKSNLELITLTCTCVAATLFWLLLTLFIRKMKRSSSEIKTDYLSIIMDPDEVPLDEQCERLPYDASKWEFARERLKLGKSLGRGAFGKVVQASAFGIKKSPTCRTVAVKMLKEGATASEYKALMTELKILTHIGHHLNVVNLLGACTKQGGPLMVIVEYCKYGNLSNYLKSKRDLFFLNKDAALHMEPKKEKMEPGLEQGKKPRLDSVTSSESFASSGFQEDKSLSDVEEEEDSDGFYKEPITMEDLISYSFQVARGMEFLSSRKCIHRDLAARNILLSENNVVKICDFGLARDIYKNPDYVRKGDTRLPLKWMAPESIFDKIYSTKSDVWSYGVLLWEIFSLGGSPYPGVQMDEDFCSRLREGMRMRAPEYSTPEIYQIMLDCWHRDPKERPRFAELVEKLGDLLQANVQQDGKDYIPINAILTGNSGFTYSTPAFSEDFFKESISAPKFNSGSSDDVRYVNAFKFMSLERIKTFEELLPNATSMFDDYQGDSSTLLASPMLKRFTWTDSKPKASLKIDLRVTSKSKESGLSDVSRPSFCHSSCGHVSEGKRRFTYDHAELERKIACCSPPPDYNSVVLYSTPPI

NCI-H1299 [18] = assay: Induction of apoptosis in human H1299 cells assessed as activation of caspase 3 at 0.25 to 1 uM after 24 hrs by Western blot analysis; format: functional, cell-based; method in brief: as §1
[19] = biological target: Receptor-interacting serine/threonine-protein kinase 2 (Homo sapiens) (UniProt O43353); assay: Inhibition of human RIPK2 (1 to 299 residues) at 1 uM using myelin basic protein as substrate measured after 120 mins in presence of [gamma33P]ATP by scintillation counting method relative to control; method in brief: as §2
Receptor-interacting serine/threonine-protein kinase 2 (Homo sapiens), sequence (O43353 whole entry, the tested form may be a part): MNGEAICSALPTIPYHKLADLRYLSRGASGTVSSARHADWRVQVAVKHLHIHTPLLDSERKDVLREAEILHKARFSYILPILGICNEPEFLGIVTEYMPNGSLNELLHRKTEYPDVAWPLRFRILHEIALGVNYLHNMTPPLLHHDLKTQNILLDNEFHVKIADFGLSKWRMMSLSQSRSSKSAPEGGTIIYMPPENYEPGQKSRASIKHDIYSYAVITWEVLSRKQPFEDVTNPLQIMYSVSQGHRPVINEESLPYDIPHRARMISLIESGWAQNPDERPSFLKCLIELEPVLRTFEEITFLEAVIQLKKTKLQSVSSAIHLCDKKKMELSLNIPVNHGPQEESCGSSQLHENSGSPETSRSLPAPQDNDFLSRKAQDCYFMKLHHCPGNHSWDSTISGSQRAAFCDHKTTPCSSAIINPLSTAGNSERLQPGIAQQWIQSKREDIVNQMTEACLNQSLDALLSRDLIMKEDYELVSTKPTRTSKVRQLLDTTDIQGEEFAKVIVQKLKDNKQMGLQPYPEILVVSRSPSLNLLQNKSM

[20] = biological target: Tyrosine-protein kinase receptor TYRO3 (Homo sapiens) (UniProt Q06418); assay: Inhibition of human RSE (451 to end residues) at 1 uM using KVEKIGEGTYGVVYK as substrate measured after 40 mins in presence of [gamma33P]ATP by scintillation counting method relative to control; method in brief: as §2

Question: For `CN(C)C(=O)c1cc2cnc(Nc3ccc(NC(=O)CCCCCCCN=C=S)cc3)nc2n1C1CCCC1`, which inhibition [1] is on record?
Answer: The inhibition was 9%.

Question: And the inhibition [2]?
Answer: The inhibition was -7%.

Question: What about the Activity [3] of the same compound?
Answer: Its Activity is “Non-Toxic”.

Question: And the inhibition [4]?
Answer: The inhibition was 92%.

Question: And the inhibition at 10 µM (SiHa)?
Answer: Its inhibition at 10 µM is 97%.

Question: And the inhibition [5]?
Answer: The inhibition was -1%.

Question: What about the inhibition [6] of the same compound?
Answer: The inhibition was 53%.

Question: And the half-life at 2 µM [7]?
Answer: The half-life at 2 µM was 23.1 min.

Question: And the inhibition [8]?
Answer: The inhibition was -3%.

Question: And the Activity (NCI-H1299 [9])?
Answer: The Activity was “Active”.

Question: And the inhibition [10]?
Answer: Its inhibition is 48%.

Question: What about the Activity (NCI-H1299 [11]) of the same compound?
Answer: The Activity was 0.432%.

Question: And the inhibition [12]?
Answer: The inhibition was 35%.

Question: What about the inhibition [13] of the same compound?
Answer: The inhibition was 20%.

Question: And the pIC50 (NCI-H1299 [14])?
Answer: The pIC50 was 6.69.

Question: What about the inhibition [15] of the same compound?
Answer: Its inhibition is 12%.

Question: What about the inhibition [16] of the same compound?
Answer: The inhibition was 76%.

Question: And the inhibition [17]?
Answer: Its inhibition is 71%.

Question: What about the Activity (NCI-H1299 [18]) of the same compound?
Answer: Its Activity is “Active”.

Question: And the inhibition [19]?
Answer: The inhibition was 24%.

Question: And the inhibition [20]?
Answer: The inhibition was 26%.
